bovine MsrA act: bovine methionine sulfoxide reductase A activation; purified bovine MsrA, absorbance read-out; 360,000 compounds, 0.3% hits; activation, % at 10.6 µM; in the data active = activation above about 7.5%;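 note: 0% = vehicle and 100% = reference activator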
MsrA inh: bovine MsrA inhibition; purified bovine MsrA, absorbance read-out; inhibition, % at 15.5 µM; 360,000 compounds, 0.75% hits; in the data active = inhibition above about 4.5%;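 note: 0% = vehicle wells with enzyme and 100% = reference inhibitor wells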
MC4R barr agon: agonists of human melanocortin 4 receptor (MC4R) beta-arrestin. P32245. U2OS MC4R beta-arrestin complementation, luminescence; percent of melanotan II response, DMSO zero. activation, % at 8.9 µM. 360,000 compounds, 0.98% hits. AID 540308;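 active = activation above a per-plate cutoff, the mean activation of sample wells on that plate plus 3 SD, cut at about 8% in these data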
Target sequence (P32245 whole entry, looked up): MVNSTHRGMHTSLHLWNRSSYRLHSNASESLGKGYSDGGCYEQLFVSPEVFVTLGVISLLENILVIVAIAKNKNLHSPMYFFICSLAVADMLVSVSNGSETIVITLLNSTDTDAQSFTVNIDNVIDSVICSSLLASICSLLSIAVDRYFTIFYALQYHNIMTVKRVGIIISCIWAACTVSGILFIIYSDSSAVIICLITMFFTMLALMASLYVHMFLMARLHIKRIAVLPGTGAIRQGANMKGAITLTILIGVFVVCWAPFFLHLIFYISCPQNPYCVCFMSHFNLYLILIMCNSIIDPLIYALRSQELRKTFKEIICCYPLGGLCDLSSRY
MC4R antag cAMP: blocks human MC4R cAMP signaling; P32245; MC4R-expressing cells, MTII-stimulated cAMP, LANCE TR-FRET; inhibition, % at 6.5 µM; 360,000 compounds, 0.48% hits; AID 540295;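 active = inhibition above its plate's cutoff, the mean of tested wells on that plate plus 3 SD, cut at about 29% in these data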;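 note: 0% = Melanotan II alone and 100% = Melanotan II plus saturating MCL0020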
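Assay system: human MC4R-expressing U2OS cells; reagent: Melanotan II stimulation of cells; dosing: 6.5 µM single dose; timing: compound 30 min, challenge 1 h, detection 1 h; signal: TR-FRET cAMP assay; replicates: one well per compound, no replicates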
cAMP nonselect: U2OS forskolin cAMP inhibition counter-screen; inhibition, % at 6.5 µM; shares compounds with MC4R antag cAMP; parental U2OS, LANCE TR-FRET; AID 602193; 1,600 compounds, 26% hits;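 active = mean inhibition over triplicates above the low-control well mean plus 3 SD, set per campaign, cut at about 13% in these data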;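 note: signal is single emission at 671 nm which falls as cellular cAMP rises; 0% = forskolin-stimulated wells and 100% = buffer without forskolin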
MC4R cAMP antag: human MC4R cAMP antagonism confirmation. shares compounds with MC4R antag cAMP. MC4R-expressing cells, MTII-stimulated cAMP, TR-FRET. inhibition, % at 6.5 µM. 1,600 compounds, 27% hits. AID 602195; in the data active = inhibition above about 29%;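 note: 0% = agonist stimulated wells alone and 100% = agonist stimulated wells plus saturating reference antagonist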
Starred values were filed as active, the others as inactive; . = no result given. Rows were chosen to be rich in hits. Some 2.3% of all compounds tested hit in one or more screens of this group.

SMILES | bovine MsrA act | MsrA inh | MC4R barr agon | MC4R antag cAMP | cAMP nonselect | MC4R cAMP antag
COc1ccc(N2CCN(C(=O)NCc3ccc(OC)c(Cl)c3)CC2)cc1 | 0 | 0 | 2 | 31* | -1 | 8
CCC(CO)Oc1cc(NC(=O)c2cccc([N+](=O)[O-])c2)c2ncn(C(C)C)c2c1 (stereo not drawn) | -2 | 1 | -1 | 12 | . | .
CC(C)C[C@H](NC(=O)c1nc[nH]c1C(=O)N1CCN(C(=O)OC(C)(C)C)CC1)C(=O)OCc1ccccc1 | 0 | -1 | -1 | 34* | 16* | 23
CCN(CC)P(=O)(Nc1cccc(C(F)(F)F)c1)c1ccc(N(C)C)cc1NC(=O)c1ccco1 (stereo not drawn) | -1 | 0 | 1 | 35* | 5 | 10
CC(c1ccccc1)n1c(SCC(=O)N2CC(=O)Nc3ccccc32)nc2ccccc2c1=O (stereo not drawn) | -2 | 1 | -1 | 33* | 0 | 18
Cc1cnc(C(=O)OCC(=O)c2cc(C)n(CCc3ccc(F)cc3)c2C)cn1 | -6 | -1 | 0 | 3 | . | .
CS(=O)(=O)c1ccc(C(=O)OCC(=O)NCc2cccs2)cc1[N+](=O)[O-] | 2 | 1 | -2 | 47* | 22* | 18
CS(=O)(=O)N(CC(=O)NC1CCCCC1)Cc1ccc(F)cc1 | -1 | 1 | -2 | 19 | . | .
CCOc1ccccc1OCC(=O)NCc1ccco1 | -2 | 0 | 0 | 5 | . | .
CN(C)c1ccnc(Nc2ccc(O)cc2)c1C#N | -3 | 2 | 1 | 29* | -1 | 3
O=c1c2ccc([N+](=O)[O-])cc2ncn1CCOc1ccc(Cl)cc1 | 1 | 0 | 3 | 15 | . | .
COc1cc(/C=N/NC(=O)c2cccnc2)ccc1OS(=O)(=O)c1ccc(C)cc1 | -3 | 1 | -1 | 29* | 2 | 5
O=C(NCc1cccc(C(F)(F)F)c1)c1ccc2sc([C@H]3C[C@H](O)[C@@H](CO)O3)nc2c1 | -2 | 0 | -2 | -2 | . | .
CC(=O)Nc1ccc(NC(=O)c2nc(S(=O)(=O)Cc3cccc(C)c3)ncc2Cl)cc1 | -7 | 1 | -6 | 43* | 14* | 28
CCOC(=O)C1CCCN(C(=O)Cn2sc3nc(C)cc(C)c3c2=O)C1 (stereo not drawn) | -3 | . | -1 | 42* | 11 | 30*
CC(=O)c1cccc(NC(=O)COC(=O)c2ccccc2C)c1 | -1 | -1 | 2 | 38* | 1 | 2
CC(C)c1nnc(NC(=O)CC(C)c2ccccc2)s1 (stereo not drawn) | -3 | 1 | 0 | 12 | . | .
Cc1cccc(CS(=O)(=O)c2ncc(Cl)c(C(=O)NCc3ccc4c(c3)OCO4)n2)c1 | -4 | 1 | -3 | 33* | 10 | 25
CCn1nnnc1NCc1ccc(OCc2c(F)cccc2Cl)c(OC)c1 | -1 | -1 | 0 | 32* | -3 | 7
O=C(Nc1ccccc1)C1CC2CCC1C2 (stereo not drawn) | -2 | 0 | 0 | 14 | . | .
CN(c1ccc(OCC(=O)OCC(=O)Nc2ccc(Br)cc2)cc1)S(=O)(=O)c1cccs1 | 0 | -1 | -1 | 29* | 10 | 31*
Cc1ccc(-c2nc(CSCC(=O)N3CCN(C(=O)c4ccco4)CC3)c(C)o2)cc1 | 0 | 0 | -1 | -1 | . | .
Cc1ccccc1NC(=O)c1nc[nH]c1C(=O)NCc1ccccc1 | 2 | -1 | -1 | -6 | . | .
COC(=O)C1=CN(Cc2ccc(C)cc2)C=C(C(=O)OC)C1c1cc(OC)c(OC)c(OC)c1 | -2 | 0 | 1 | -30 | . | .
COc1ccc2c(Cl)c(C(N)=O)sc2c1 | -2 | 0 | 0 | 18 | . | .
SMILES | bovine MsrA act | MsrA inh | MC4R barr agon | MC4R antag cAMP | cAMP nonselect | MC4R cAMP antag
Cc1cccc(C(=O)N2CCCC(CCC(=O)N3CCN(c4ccccn4)CC3)C2)c1C (stereo not drawn) | -6 | 0 | 1 | 1 | . | .
CCc1ccc(NC(=O)c2nc(S(=O)(=O)Cc3ccccc3)ncc2Cl)cc1 | -5 | 2 | -7 | 36* | 12 | 17
C=CCn1c(C)cc(C(=O)COc2ccc(N(C)S(=O)(=O)c3ccc(NC(C)=O)cc3)cc2)c1C | -2 | 0 | 2 | 40* | -1 | 5
COC(=O)c1ccccc1C(=O)c1cccc2ccccc12 | -1 | 1 | -1 | 5 | . | .
COc1ccc(-c2n[nH]c3c2C(c2ccc(OC)c(OC)c2)N(c2ccccc2)C3=O)cc1 (stereo not drawn) | 4 | 0 | -1 | -3 | . | .
Cc1ccc(S(=O)(=O)NCC(=O)N/N=C/c2ccc(Cl)cc2)cc1 | -1 | 0 | 0 | -4 | . | .
CCn1c(C)c(C)c2cc(C(=O)NCCCN3CCCC3)ccc21 | -1 | -1 | 2 | 10 | . | .

Screens (PubChem)
